Laboratory results: ChEMBL document CHEMBL4402517, “Rational modification of Mannich base-type derivatives as novel antichagasic compounds: Synthesis, in vitro and in vivo evaluation” (Bioorg Med Chem, 2019)

What was measured:
[1] = (§1) Toxicity in BALB/c mouse infected with Trypanosoma cruzi MHOM/Pe/2011/Arequipa;DTU 5 bloodstream trypomastigote assessed as increase in serum aspartate aminotransferase level in acute phase at 20 mg/kg/day, po administered for 5 consecutive days starting from day 8 post infection and measured at day 14 post infection by biochemical analysis relative to control; type: organism-based; conditions: in vivo
[2] = as §1, with “decrease” for “increase”, “total bilirubin” for “aspartate aminotransferase”; type: organism-based; design: scale not given: the % may be the effect or the level left; conditions: in vivo
[3] = as §1, with “as change” for “as increase”, “serum total bilirubin” for “serum aspartate aminotransferase”, “measured on” for “measured at”, “day 100” for “day 14”; type: organism-based; conditions: in vivo
Outline: (§2)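 Female BALB/c mice (10–12 weeks, 14–20 g; groups of three) were infected i.p. with 5 × 10^5 Arequipa bloodstream trypomastigotes. Dosing was oral at 20 mg/kg/day for 5 days, from day 8 pi (acute) or day 70 pi (chronic), as a 2 mg/ml suspension in 5% DMSO/0.5% HPMC; controls received vehicle. Cyclophosphamide 200 mg/kg i.p. was given at day 80 pi. Serum was collected 2 days post-treatment and at necropsy by cardiac puncture and compared with infected untreated controls.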

[4] = (§3) Toxicity in BALB/c mouse infected with Trypanosoma cruzi MHOM/Pe/2011/Arequipa;DTU 5 bloodstream trypomastigote assessed as decrease in serum urea level in chronic phase at 20 mg/kg/day, po administered for 5 consecutive days starting from day 70 post infection measured on day 100 post infection relative to control; type: organism-based; design: scale not given: the % may be the effect or the level left; conditions: in vivo; outline: as §2
[5] = as §3, with “lactate dehydrogenase” for “urea”; type: organism-based; design: scale not given: the % may be the effect or the level left; conditions: in vivo; outline: as §2
[6] = as §3, with “total bilirubin” for “urea”; type: organism-based; design: scale not given: the % may be the effect or the level left; conditions: in vivo; outline: as §2
[7] = Genotoxicity in Salmonella typhimurium TA1535 harboring pSK1002 assessed as survival at 0.002 mg/ml in absence of Sprague-Dawley rat liver S9 fraction metabolic activation by SOS/umu assay relative to control; type: toxicity; conditions: salmonella enterica subsp. enterica serovar typhimurium, read-out: Survival
Outline: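 Salmonella typhimurium TA1535/pSK1002 was exposed to compounds at several concentrations with or without S9 mix, and bacterial survival % was measured. β-galactosidase induction was measured colorimetrically with ONPG substrate. Genotoxicity was counted where IF ≥ 2 at ≥80% survival; runs were valid if positive controls reached IF ≥ 2.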

[8] = Genotoxicity in Salmonella typhimurium TA1535 harboring pSK1002 assessed as survival at 0.25 mg/ml in presence of Sprague-Dawley rat liver S9 fraction metabolic activation by SOS/umu assay relative to control; type: toxicity, subcellular; conditions: salmonella enterica subsp. enterica serovar typhimurium, read-out: Survival
Outline: (§4)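 Survival of S. typhimurium TA1535/pSK1002 exposed to a range of compound concentrations with or without S9 mix in 96-well format. Survival percentage measured as the cytotoxicity arm of the SOS/umu test. Concentrations with survival ≥80% are counted as non-cytotoxic.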

[9] = Genotoxicity in Salmonella typhimurium TA1535 harboring pSK1002 assessed as survival at 0.016 mg/ml in presence of Sprague-Dawley rat liver S9 fraction metabolic activation by SOS/umu assay relative to control; type: toxicity, subcellular; conditions: salmonella enterica subsp. enterica serovar typhimurium, read-out: Survival; outline: as §4
[10] = Genotoxicity in Salmonella typhimurium TA1535 harboring pSK1002 assessed as umu gene induction at 0.031 mg/ml in absence of Sprague-Dawley rat liver S9 fraction metabolic activation by SOS/umu assay relative to control; type: toxicity; conditions: salmonella enterica subsp. enterica serovar typhimurium, read-out: FC
Outline: (§5)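 umu induction in S. typhimurium TA1535/pSK1002, with or without S9 mix, in 96-well format. β-galactosidase read colorimetrically with ONPG substrate. Output given as relative units and induction factor (IF). The run is valid if positive controls reach IF ≥2. A compound counts as genotoxic at IF ≥2 at a concentration giving ≥80% bacterial survival.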

[11] = Genotoxicity in Salmonella typhimurium TA1535 harboring pSK1002 assessed as umu gene induction at 0.063 mg/ml in presence of Sprague-Dawley rat liver S9 fraction metabolic activation by SOS/umu assay relative to control; type: toxicity, subcellular; conditions: salmonella enterica subsp. enterica serovar typhimurium, read-out: FC; outline: as §5
[12] = Genotoxicity in Salmonella typhimurium TA1535 harboring pSK1002 assessed as umu gene induction at 0.016 mg/ml in presence of Sprague-Dawley rat liver S9 fraction metabolic activation by SOS/umu assay relative to control; type: toxicity, subcellular; conditions: salmonella enterica subsp. enterica serovar typhimurium, read-out: FC; outline: as §5
[13] = as §1, with “as change” for “as increase”, “serum lactate dehydrogenase” for “serum aspartate aminotransferase”, “measured on” for “measured at”, “day 100” for “day 14”; type: organism-based; conditions: in vivo; outline: as §2
[14] = Toxicity in BALB/c mouse infected with Trypanosoma cruzi MHOM/Pe/2011/Arequipa;DTU 5 bloodstream trypomastigote assessed as change in serum uric acid level in chronic phase at 20 mg/kg/day, po administered for 5 consecutive days starting from day 70 post infection and measured at day 76 post infection relative to control; type: organism-based; conditions: in vivo
[15] = as §3, with “change” for “decrease”, “lactate dehydrogenase” for “urea”; type: organism-based; conditions: in vivo
[16] = Mutagenecity against Salmonella typhimurium TA97a assessed as number of colonies at 22.2 ug/plate in presence of Sprague-Dawley rat S9 with metabolic activation measured after 48 hrs by Ames test (reference value: 55 +/- 7.1); type: toxicity, subcellular; conditions: salmonella enterica subsp. enterica serovar typhimurium, s9, 48 h
[17] = Mutagenecity against Salmonella typhimurium TA97a assessed as number of colonies at 200 ug/plate in absence of Sprague-Dawley rat S9 […] measured after 48 hrs by Ames test ( Rvb = 37 +/- 6.5); type: toxicity; conditions: salmonella enterica subsp. enterica serovar typhimurium, s9, 48 h
[18] = Mutagenecity against Salmonella typhimurium TA97a assessed as number of colonies at 66.7 ug/plate in absence of Sprague-Dawley rat S9 […] measured after 48 hrs by Ames test ( Rvb = 37 +/- 6.5); type: toxicity; conditions: salmonella enterica subsp. enterica serovar typhimurium, s9, 48 h
[19] = Mutagenecity against Salmonella typhimurium TA98 assessed as number of colonies at 66.7 ug/plate in presence of Sprague-Dawley rat S9 measured after 48 hrs by Ames test (reference value: 4 +/- 2); type: toxicity, subcellular; conditions: salmonella enterica subsp. enterica serovar typhimurium, s9, 48 h
[20] = Mutagenecity against Salmonella typhimurium TA98 assessed as number of colonies at 200 ug/plate in presence of Sprague-Dawley rat S9 measured after 48 hrs by Ames test (reference value: 4 +/- 2); type: toxicity, subcellular; conditions: salmonella enterica subsp. enterica serovar typhimurium, s9, 48 h
[21] = Mutagenecity against Salmonella typhimurium TA 102 assessed as number of colonies at 22.2 ug/plate in presence of Sprague-Dawley rat S9 with metabolic activation measured after 48 hrs by Ames test (reference value: 72 +/- 1); type: toxicity, subcellular; conditions: salmonella enterica subsp. enterica serovar typhimurium, s9, 48 h
[22] = Mutagenecity against Salmonella typhimurium TA1535 assessed as number of colonies at 200 ug/plate in absence of Sprague-Dawley rat S9 measured after 48 hrs by Ames test (reference value: 13.3 +/- 2.5); type: toxicity; conditions: salmonella enterica subsp. enterica serovar typhimurium, s9, 48 h
[23] = Toxicity in BALB/c mouse infected with Trypanosoma cruzi MHOM/Pe/2011/Arequipa;DTU 5 bloodstream trypomastigote assessed as increase in serum total bilirubin level in acute phase at 20 mg/kg/day, po administered for 5 consecutive days and measured on day 100 post infection by biochemical analysis relative to control; type: organism-based; conditions: in vivo
[24] = as §3, with “increase” for “decrease”, “total bilirubin” for “urea”; type: organism-based; conditions: in vivo

In the case of O=C(Cn1ccnc1[N+](=O)[O-])NCc1ccccc1 [BENZNIDAZOLE], the Activity [1] is reported as “<= 20%”, the Activity [2] is reported as “<= 10%” and the Activity [3] is reported as > 10%. The Activity [4] was “<= 30%”, the Activity [5] was “<= 10%” and the Activity [6] was “<= 10%”.
Molecule O=C(CCN1CCN(c2ccc(Cl)cc2)CC1)c1ccc(O)cc1 has a viability at 0.002 mg/ml [7] of 109%, a viability at 0.25 mg/ml [8] of 138% and a viability at 0.016 mg/ml [9] of 106%. It also gave a fold induction at 0.031 mg/ml [10] of 0.7, a fold induction at 0.063 mg/ml [11] of 0.87 and a fold induction at 0.016 mg/ml [12] of 0.84. The Activity [13] was > 10%, the Activity [3] was > 10% and the Activity [14] was > 10%. For the same molecule, the Activity [4] was “<= 10%”, the Activity [15] was > 10% and the Activity [6] was “<= 10%”. It also gave an Activity [16] of 38.3, an Activity [17] of 32.3 and an Activity [18] of 31.3. For the same molecule, the Activity [19] was 6.3, the Activity [20] was 2.7 and the Activity [21] was 84.7. The Activity [22] was 4.
O=C(CCN1CCN(c2ccc(C(F)(F)F)cc2)CC1)c1ccc(O)cc1 gave a viability at 0.002 mg/ml [7] of 116%, a viability at 0.25 mg/ml [8] of 140% and a viability at 0.016 mg/ml [9] of 110%. For the same molecule, the fold induction at 0.031 mg/ml [10] was 0.66, the fold induction at 0.063 mg/ml [11] was 0.85 and the fold induction at 0.016 mg/ml [12] was 0.79. The Activity [13] was > 10%, the Activity [23] was > 40% and the Activity [5] was “<= 30%”. For the same molecule, the Activity [24] was “<= 20%”.
